Experimental data: ChEMBL document CHEMBL3421605, “Structure-activity relationship studies of SEN12333 analogues: determination of the optimal requirements for binding affinities at α7 nAChRs through incorporation of known structural motifs” (Eur J Med Chem, 2015)

Legend:
[1] = molecular target: T1, Neuronal acetylcholine receptor subunit alpha-7 (Rattus norvegicus, UniProt Q05941); assay: Displacement of [3H]epibatidine from rat alpha7 nAChR transfected in HEK293 cells by liquid scintillation counting; assay type: cell-based
In short: (§1)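 Stably transfected HEK293 cells scraped at >80% confluence into 50 mM Tris·HCl pH 7.4 at 4 °C and spun at 10,000 g. Pellet homogenised and spun at 36,000 g for 10 min at 4 °C, then resuspended. Competition against racemic [3H]epibatidine at ~500 pM (α3β4, α4β2) or ~2 nM (α7). Nonspecific binding with 300 µM nicotine. GF/C filters pretreated with 0.5% PEI. Ki derived.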

[2] = molecular target: Neuronal acetylcholine receptor; alpha4/beta2 (Rattus norvegicus, UniProt P09483+P12390); assay: Displacement of [3H]epibatidine from rat alpha4beta2 nAChR transfected in HEK293 cells by liquid scintillation counting; assay type: cell-based; in short: as §1
[3] = molecular target: Neuronal acetylcholine receptor; alpha3/beta4 (Rattus norvegicus, UniProt P04757+P12392); assay: Displacement of [3H]epibatidine from rat alpha3beta4 nAChR transfected in HEK293 cells by liquid scintillation counting; assay type: cell-based; in short: as §1
[4] = molecular target: T1, Neuronal acetylcholine receptor subunit alpha-7; assay: Agonist activity at rat alpha7 nAChR expressed in GH4C1 cells by fluorescent calcium assay; assay type: cell-based, GH4-C1
In short: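 GH4C1 cells stably expressing rat α7 loaded with Fluo4 Direct dye. Baseline fluorescence read, then compound added, and peak/base ratios taken; >1.00 taken as agonism. Tested at 0.03, 0.1, 0.3, 1, 3 and 10 µM (one compound at 0.001–0.3 µM), n = 3. EC50 from dose–response curves.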

[5] = molecular target: T1, Neuronal acetylcholine receptor subunit alpha-7; assay: Agonist activity at rat alpha7 nAChR expressed in GH4C1 cells by patch-clamp electrophysiology assay; assay type: cell-based, GH4-C1
[6] = molecular target: Neuronal acetylcholine receptor subunit alpha-7 (Rattus norvegicus) (UniProt Q05941); assay: Agonist activity at rat alpha7 nAChR expressed in GH4C1 cells by patch-clamp electrophysiology assay relative to acetylcholine; assay type: cell-based; details: GH4-C1
Chain of Neuronal acetylcholine receptor subunit alpha-7 (Rattus norvegicus) (Q05941 whole entry): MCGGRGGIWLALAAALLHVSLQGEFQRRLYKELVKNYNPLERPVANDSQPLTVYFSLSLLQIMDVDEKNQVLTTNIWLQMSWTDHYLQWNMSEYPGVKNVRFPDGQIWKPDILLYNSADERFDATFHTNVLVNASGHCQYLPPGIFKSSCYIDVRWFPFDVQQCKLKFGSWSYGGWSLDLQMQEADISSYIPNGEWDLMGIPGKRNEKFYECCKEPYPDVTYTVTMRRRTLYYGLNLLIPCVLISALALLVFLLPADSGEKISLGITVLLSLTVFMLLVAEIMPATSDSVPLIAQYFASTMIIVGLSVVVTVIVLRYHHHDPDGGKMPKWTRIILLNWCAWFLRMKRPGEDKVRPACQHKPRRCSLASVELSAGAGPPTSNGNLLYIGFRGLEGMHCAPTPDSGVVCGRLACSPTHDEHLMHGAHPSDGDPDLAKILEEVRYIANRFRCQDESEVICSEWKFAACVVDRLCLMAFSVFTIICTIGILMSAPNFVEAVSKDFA

T1 sequence (Q05941 whole entry): as above
Chain of Neuronal acetylcholine receptor; alpha4/beta2 (P09483 whole entry): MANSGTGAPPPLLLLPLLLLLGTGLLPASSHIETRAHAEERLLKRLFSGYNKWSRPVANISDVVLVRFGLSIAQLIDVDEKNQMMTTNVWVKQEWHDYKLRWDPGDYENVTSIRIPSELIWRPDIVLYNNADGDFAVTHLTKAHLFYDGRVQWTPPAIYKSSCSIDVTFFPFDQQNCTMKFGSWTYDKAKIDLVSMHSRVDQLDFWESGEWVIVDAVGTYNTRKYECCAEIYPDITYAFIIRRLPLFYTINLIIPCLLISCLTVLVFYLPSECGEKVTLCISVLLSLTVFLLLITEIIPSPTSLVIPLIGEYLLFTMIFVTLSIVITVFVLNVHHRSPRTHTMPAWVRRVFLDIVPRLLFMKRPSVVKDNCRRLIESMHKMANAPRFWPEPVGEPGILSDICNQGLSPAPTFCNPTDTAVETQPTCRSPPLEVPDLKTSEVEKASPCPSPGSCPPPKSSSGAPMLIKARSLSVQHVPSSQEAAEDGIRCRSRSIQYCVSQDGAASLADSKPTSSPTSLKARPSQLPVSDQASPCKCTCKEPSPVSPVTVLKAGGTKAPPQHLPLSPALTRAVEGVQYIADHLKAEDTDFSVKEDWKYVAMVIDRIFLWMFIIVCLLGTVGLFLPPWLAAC
Chain of Neuronal acetylcholine receptor; alpha4/beta2 (P12390 whole entry): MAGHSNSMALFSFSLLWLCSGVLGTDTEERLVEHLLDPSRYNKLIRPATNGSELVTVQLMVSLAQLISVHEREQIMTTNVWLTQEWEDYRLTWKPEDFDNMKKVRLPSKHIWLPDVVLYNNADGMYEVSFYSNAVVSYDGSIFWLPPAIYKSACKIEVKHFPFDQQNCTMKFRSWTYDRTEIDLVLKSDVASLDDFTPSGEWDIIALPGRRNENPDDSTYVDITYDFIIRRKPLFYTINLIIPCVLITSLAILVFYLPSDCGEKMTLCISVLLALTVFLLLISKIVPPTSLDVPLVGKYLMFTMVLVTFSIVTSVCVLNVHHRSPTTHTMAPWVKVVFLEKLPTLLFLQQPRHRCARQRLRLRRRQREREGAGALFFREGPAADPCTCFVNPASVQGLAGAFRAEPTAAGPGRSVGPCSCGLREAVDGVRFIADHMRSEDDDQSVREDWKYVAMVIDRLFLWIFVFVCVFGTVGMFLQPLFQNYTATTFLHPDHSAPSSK
Chain of Neuronal acetylcholine receptor; alpha3/beta4 (P04757 whole entry): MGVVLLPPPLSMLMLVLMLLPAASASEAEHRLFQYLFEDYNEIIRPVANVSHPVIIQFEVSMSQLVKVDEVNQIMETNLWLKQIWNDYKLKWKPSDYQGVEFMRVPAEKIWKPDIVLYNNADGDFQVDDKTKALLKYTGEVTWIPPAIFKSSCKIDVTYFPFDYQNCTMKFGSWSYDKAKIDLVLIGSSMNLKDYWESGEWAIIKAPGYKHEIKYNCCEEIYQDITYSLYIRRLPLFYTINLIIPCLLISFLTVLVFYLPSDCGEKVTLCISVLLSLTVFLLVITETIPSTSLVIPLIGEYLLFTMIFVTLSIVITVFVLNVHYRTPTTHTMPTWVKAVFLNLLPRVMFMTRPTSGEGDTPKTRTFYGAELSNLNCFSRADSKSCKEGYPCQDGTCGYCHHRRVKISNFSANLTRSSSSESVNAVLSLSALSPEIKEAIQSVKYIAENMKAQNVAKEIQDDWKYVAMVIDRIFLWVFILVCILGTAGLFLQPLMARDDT
Chain of Neuronal acetylcholine receptor; alpha3/beta4 (P12392 whole entry): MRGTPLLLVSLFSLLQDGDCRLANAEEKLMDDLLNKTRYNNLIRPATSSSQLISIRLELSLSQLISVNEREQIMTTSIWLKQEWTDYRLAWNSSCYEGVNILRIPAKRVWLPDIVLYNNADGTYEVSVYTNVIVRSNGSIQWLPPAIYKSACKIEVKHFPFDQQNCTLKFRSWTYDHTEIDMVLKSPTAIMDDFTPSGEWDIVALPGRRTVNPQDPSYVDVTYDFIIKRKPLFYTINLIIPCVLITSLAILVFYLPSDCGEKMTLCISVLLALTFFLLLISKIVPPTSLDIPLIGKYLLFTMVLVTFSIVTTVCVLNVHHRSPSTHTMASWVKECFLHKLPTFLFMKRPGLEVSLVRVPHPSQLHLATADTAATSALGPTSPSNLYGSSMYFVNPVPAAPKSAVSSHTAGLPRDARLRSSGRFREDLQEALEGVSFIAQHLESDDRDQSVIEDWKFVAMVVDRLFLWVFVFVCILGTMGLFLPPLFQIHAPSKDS

SMILES | Ki [1] [µM] | Ki [2] [µM] | Ki [3] [µM] | EC50 [4] [µM] | EC50 [5] [µM] | Emax [6] [%]
O=C(CCCCN1CC2(COC2)C1)Nc1ccc(-c2cccnc2)cc1 | > 10 | > 10 | > 50 | – | – | –
c1ccc(-c2ccc(N3CCCCC3)nn2)cc1 | > 10 | > 10 | > 10 | – | – | –
O=C(NCCCCN1CCCCC1)c1ccc(-c2ccccc2)cc1 | 0.41 | > 10 | > 10 | – | – | –
O=C(CCCCN1CCCCC1)Nc1ccc(-c2ccccc2)cc1 | 0.19 | > 10 | 2.6 | – | – | –
CN1CCN(c2ccc(-c3ccccc3)nn2)CC1 | 4.07 | 0.417 | > 10 | – | – | –
c1cncc(-c2ccc(N3CCOCC3)cc2)c1 | > 10 | – | > 10 | – | – | –
c1ccc(-c2ccc(N3CCOCC3)nn2)cc1 | > 10 | > 100 | > 1000 | – | – | –
O=C(CCCCN1CCOCC1)Nc1ccc(-c2cccnc2)cc1 | – | > 10 | > 10 | 0.687 | 42 | 104
c1ccc(-c2ccc(N3CCOCC3)cc2)cc1 | > 10 | > 10 | > 10 | – | – | –
CN1C[C@@H]2C[C@H]1CN2c1ccc(-c2ccccc2)nn1 | – | – | > 50 | – | – | –
c1cncc(-c2ccc(N3CCCCC3)cc2)c1 | > 10 | > 10 | > 10 | – | – | –
c1cc2cc(-c3ccc(N4CCOCC4)nn3)ccc2[nH]1 | > 10 | > 10 | > 10 | – | – | –
O=C(CCCCN1CCCCC1)Nc1cc(-c2ccccc2)[nH]n1 | 0.66 | > 50 | > 10 | – | – | –
O=C(NCCCCN1CCCCC1)c1ccc(-c2cccnc2)cc1 | 1.4 | > 10 | > 50 | – | – | –
c1ccc(-c2ccc(N3CCCCC3)cc2)cc1 | > 10 | > 10 | > 10 | – | – | –
O=C(CCCCN1CCOCC1)Nc1ccc(-c2ccccn2)cc1 | 0.33 | > 10 | > 10 | – | – | –
CN1CCN(CCCCNC(=O)c2ccc(-c3cccnc3)cc2)CC1 | > 10 | > 10 | > 10 | – | – | –
CN1CCN(CCCCC(=O)Nc2ccc(-c3cccnc3)cc2)CC1 | 9.33 | – | 313 | – | – | –

SMILES | Ki [1] [µM] | Ki [2] [µM] | Ki [3] [µM] | EC50 [4] [µM] | EC50 [5] [µM] | Emax [6] [%]
CN1C[C@@H]2C[C@H]1CN2c1ccc(-c2cccnc2)cc1 | 0.14 | > 10 | > 10 | 0.126 | – | –
O=C(CCCCN1CCOCC1)Nc1ccc(-c2cccnc2F)cc1 | 0.085 | > 10 | > 10 | 0.145 | 27.3 | 136
O=C(CCCCN1CCCCC1)Nc1ccc(-c2cccnc2)cc1 | 0.22 | > 10 | > 10 | – | – | –
CN1C[C@@H]2C[C@H]1CN2CCCCC(=O)Nc1ccc(-c2cccnc2)cc1 | > 10 | > 10 | > 100 | – | – | –
O=C(CCCCN1CCOCC1)Nc1cc(-c2ccccc2)[nH]n1 | 2.6 | > 10 | > 10 | – | – | –
CN1CCN(c2ccc(-c3cccnc3)cc2)CC1 | 9.4 | > 10 | > 10 | – | – | –
CN1CCN(CCCCNC(=O)c2ccc(-c3ccccc3)cc2)CC1 | 5.4 | > 10 | > 100 | – | – | –
O=C(CCCCN1CCOCC1)Nc1ccc(-c2ccc3[nH]ccc3c2)cc1 | 0.31 | > 10 | > 10 | 0.997 | – | –
O=C(CCCCN1CCOCC1)Nc1ccc(-c2ccccc2)nn1 | > 10 | > 10 | > 10 | – | – | –
O=C(CCCCN1CCOCC1)Nc1ccc(-c2ccncc2)cc1 | 0.35 | > 10 | > 10 | 0.522 | – | –
O=C(CCCCN1CC2(COC2)C1)Nc1ccc(-c2ccccc2)cc1 | > 10 | > 10 | > 50 | – | – | –
CN1CCN(c2ccc(-c3ccccc3)cc2)CC1 | 7.7 | > 10 | > 10 | – | – | –
CN1C[C@@H]2C[C@H]1CN2CCCCC(=O)Nc1ccc(-c2ccccc2)cc1 | 3.2 | > 10 | > 10 | – | – | –
CN1CCN(CCCCC(=O)Nc2cc(-c3ccccc3)[nH]n2)CC1 | > 10 | > 10 | > 10 | – | – | –
CN1C[C@@H]2C[C@H]1CN2c1ccc(-c2ccccc2)cc1 | 0.034 | > 10 | > 10 | 0.253 | – | –
CN1C[C@@H]2C[C@H]1CN2CCCCNC(=O)c1ccc(-c2cccnc2)cc1 | > 10 | > 10 | > 10 | – | – | –
CN1CCN(CCCCC(=O)Nc2ccc(-c3ccccc3)cc2)CC1 | 1.62 | – | 88.1 | – | – | –
CN1C[C@@H]2C[C@H]1CN2CCCCNC(=O)c1ccc(-c2ccccc2)cc1 | 6.1 | > 10 | > 10 | – | – | –
